Assay results: ChEMBL document CHEMBL4513216, “Probing the Open Global Health Chemical Diversity Library for Multistage-Active Starting Points for Next-Generation Antimalarials” (ACS Infect Dis, 2020)

experiment: Toxicity liver stage against HepG2, at 10uM; format: cell-based; design: test concentration 10 uM, cell line HepG2-A16-CD81EGFP; settings: human, HepG2-A16-CD81EGFP cells; read-out: INHIBITION
Outline: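 Uninfected HepG2-A16-CD81EGFP cells, 3 × 10^3 per well, 1536-well, plated on prespotted compound at 10 μM final, parasite-free screening media added to match infected plates; puromycin 10 μM positive, DMSO 0.5% negative; run in parallel with 48 h PbLuc assay at 37 °C, 5% CO2; viability by CellTiter-Glo luminescence, normalized to controls.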

SMILES	cytotoxicity at 10 µM
CC[C@H]1CN(S(=O)(=O)c2ccccc2)CC[C@H]1CC(=O)O	1.7%
CC(=O)N1N=C(c2ccccc2)OC1C(=O)NCCc1cccc(F)c1 (configuration not stated)	-1.08%
CS(=O)(=O)N1CCc2ncc(CNC(=O)C3CCC3)n2CC1	10.9%
Cc1cnc(C(=O)N2C[C@H]3CN(Cc4cccs4)C[C@H]3C2)cn1	-148%
Cc1cc(O)c(OCC(=O)Nc2nccs2)cn1	4.07%
O=C(NCc1ccco1)c1nn(C2CCS(=O)(=O)C2)c2c1CCCC2 (configuration not stated)	-11%
Cc1nccc([C@@H]2C[C@@H]3CCN(S(C)(=O)=O)C[C@H]3O2)n1	-11.3%
CC(=O)N1CC(=O)N(c2cnn(C)c2)CC12CCN(Cc1ccoc1)C2 (configuration not stated)	-9.81%
CC(=O)Nc1ccn(Cc2ccccc2)n1	2.04%
Cc1nn(C)c(C)c1-c1nccnc1CC1CCNCC1	-2.38%
NC(=O)CN1CCCCC1c1ccc(-n2ccnc2)nc1 (configuration not stated)	1.6%
COc1cccc(CC(=O)NC(C)c2nc3cccnc3n2C(C)C)c1 (configuration not stated)	-22.6%
O=C(O)CN1CCOCC(Cc2ccc(Cl)cc2)C1 (configuration not stated)	-25.7%
O=C1NCC2(CCCN(Cc3cccnc3)C2)Oc2ccccc21 (configuration not stated)	-24.1%
CN(CCN(C)S(=O)(=O)CC1CCOCC1)c1ccccc1	-9.65%
CCOCC(=O)Nc1cc(-n2nnnc2C2CC2)ccc1F	-4.28%
CC(C)N(C)S(=O)(=O)N1CCN(Cc2ccco2)CC1	-0.796%
COCc1c(Cl)cccc1NC(=O)CNC(=O)C(C)(C)C	-5.73%
CN1CCOC(CNCC(=O)NCCCc2ccccc2)C1 (configuration not stated)	-3.23%
OC1(CN2CCCC(Cn3cncn3)C2)CCCCC1 (configuration not stated)	2.96%
CCn1nc2c(cc1=O)CN(CCOc1ccc(C#N)cc1)CC2	-3.73%

SMILES	cytotoxicity at 10 µM
CC(c1ncc(C(C)(C)C)o1)N1CCN(c2ccncc2)CC1 (configuration not stated)	18.5%
COc1cc(C2(C(=O)N3CCN(CC(C)O)CC3)CC2)ccc1C (configuration not stated)	-2.43%
O=C(CS(=O)(=O)c1ccccn1)NC1CCCc2ccccc21 (configuration not stated)	-4.04%
CC(C(=O)NCc1ccnc(OCC(F)(F)F)c1)n1cncn1 (configuration not stated)	1.13%
O=C(NC1CCN(Cn2nc(-c3ccccc3)oc2=O)CC1)C1CC1	8.19%
NS(=O)(=O)c1ccc(CNC(=O)c2ccc(Cl)cc2F)cc1	-1.59%
O=C(Nc1ccnn1C1CCCC1)c1ccc(NC2CC2)nc1	4.75%
c1cncc(CN2CCC(NCCc3ccc4c(c3)OCO4)CC2)c1	-9.62%
CC(C(=O)Nc1ncccn1)N1CCc2[nH]nc(C(F)(F)F)c2C1 (configuration not stated)	-0.583%
CC(O)CN1CCC(CN(C)Cc2ccc(C#N)cc2)CC1 (configuration not stated)	0.788%
CCc1ccc(-c2nn3c(nc2=O)-c2ccccc2NC3C(=O)O)cc1 (configuration not stated)	11.2%
COc1ccc(Cl)cc1NC(=O)N(C)CC(O)COCCOC(C)C (configuration not stated)	11.3%
CC(=O)NC1CCCN(c2ccc(C#N)cc2C(F)(F)F)C1 (configuration not stated)	7.44%
CN(CCC(F)(F)F)C(=O)[C@H]1CSCN1C(=O)OC(C)(C)C	-9.39%
CN(Cc1nccn1CC(F)(F)F)C(=O)c1ccc(F)c(F)c1	-0.394%
CCc1cn[nH]c1C1CCN(C(=O)c2cc(C(C)=O)c(C)[nH]c2=O)CC1	-2.23%
CCC(=O)Nc1cccc(OCC(=O)N2C[C@H]3CC[C@H]2C3)c1	-2.18%
CCC(C(=O)N(C)C)N1CCC(c2nccn2Cc2cscn2)CC1 (configuration not stated)	2.86%
Cc1ccc(C(C(=O)O)N(C)CCCN2CCOCC2)c(C)c1 (configuration not stated)	0.129%
COCCCN1CCC(CNc2nccc(-c3cnn(C)c3)n2)C1 (configuration not stated)	-147%
O=C(C1CNCCN1C(=O)CCOc1ccccc1)N1CCOCC1 (configuration not stated)	0.311%

SMILES	cytotoxicity at 10 µM
CC(C)n1cnnc1CN(C)C(=O)CCn1cnc2ccccc2c1=O	6.4%
CCn1cc(CN2CCN(Cc3cc(C)cc(C)c3)C(=O)C2)cc1C#N	1.72%
CCn1c(C2CCCN(Cc3cc(C)cc(C)c3)C2)nn(C)c1=O (configuration not stated)	-3.12%
CCc1cc(N2CCS(=O)(=O)CC2)n2nc(C)c(C)c2n1	-4.02%
CCOC(=O)CNC(=O)N1CCOC(Cc2ccc(OC)cc2)C1 (configuration not stated)	-7.99%
O=C(NCC(F)(F)C(F)F)c1cccnc1	15.4%
COC(=O)CCCC(=O)N(C)CC1Cc2ccccc2CN1C (configuration not stated)	-12.4%
Cc1cccc(C(C(=O)NC(C)(C)CN2CCOCC2)N(C)C)c1 (configuration not stated)	-2.21%
OC1(CNc2ccc(-c3nc(C4CC4)no3)cn2)CCCCC1	7.72%
CC(Cc1ccc2c(c1)OCO2)c1cn(CCN2CCCC2)nn1 (configuration not stated)	7.09%
Cn1nc(CN2CCC(c3ccncc3)CC2)c2c(Cl)cccc21	-6.06%
Cc1ncc(C(=O)N2CC[C@@]3(O)CCN(C4CCCCC4)C[C@H]3C2)cn1	-135%
O=S(=O)(NCCc1nc(-c2cccnc2)n[nH]1)NCc1ccccc1	7.02%
CSCc1noc(Cn2ccc3ccccc3c2=O)n1	3.63%
Cc1cc(C)nc(N2C[C@H]3OC(=O)N(CCc4cccc(Cl)c4)[C@H]3C2)n1	6.72%
Cc1ccc(CCNC(=O)Cn2nc(C)n(Cc3ccccc3)c2=O)s1	-3.66%
CC(=O)N1CCC(Nc2cc(F)ccc2OCC2CCCO2)CC1 (configuration not stated)	-14.3%
COc1ncccc1NC(=O)N(Cc1ccco1)C1CC1	5.25%
COc1ccc(Cl)cc1CC(=O)NS(=O)(=O)c1ccc(C(N)=O)cc1	-2.64%
COc1cc(CCC(=O)NC(C)(C)C)ccc1OCC(F)(F)F	-8.76%
NC(=O)NCC1CCCCN1C(=O)c1cccc(Cl)c1 (configuration not stated)	-7.6%

SMILES	cytotoxicity at 10 µM
Cc1noc2ncc(C(=O)NCC3CCCO3)cc12 (configuration not stated)	-10.2%
Cc1nn(C)c(N(C)C)c1CNC1CCOc2c(Cl)cccc21 (configuration not stated)	-5.36%
Cc1nc(-c2ccco2)ccc1C(=O)N1CCn2c(C)nnc2C1	-5.83%
O=C(CN1CCC(c2ccnn2CCO)CC1)NCC1CCCCC1	-0.463%
Cc1cc(CN2CCN(CC(O)c3cccc(F)c3)CC2)no1 (configuration not stated)	-12.2%
Cc1nc(C)n(CC2CCCN2Cc2cn3ccccc3n2)n1 (configuration not stated)	-3.05%
CN(CC(=O)Nc1ccc(Br)cn1)C(=O)C(C)(C)C	-11.9%
CSC(C)C(=O)N(C)CC(=O)Nc1ccc(Br)cn1 (configuration not stated)	-7.18%
CC(C)c1nc(C2CCCN2CC(=O)Nc2cccnc2)no1 (configuration not stated)	-10.1%
NC(=O)CC1CCN(C(=O)NCCc2ccc(Cl)s2)CC1	-8.03%
O=C(NCCC(=O)N1CCCCCCC1)c1ccoc1	-22.2%
CCN(CC)CC1CCN(Cc2ccn(C)c(=O)c2)CC1	-14.7%
Cc1nnc2n1CCN(CC(=O)Nc1cc(C(C)C)no1)C2	-6.93%
CNC(=O)NC(=O)CN(CC(C)O)c1ccccc1 (configuration not stated)	10.9%
Cc1cc(NC(=O)NCc2ccccc2OC(F)F)n(C)n1	2.29%
CC(C)NC(=O)N1C[C@H](OCc2cccnc2)[C@H]2COC[C@H]21	6.43%
Cc1noc(C(C)C)c1C(=O)NCCCN1CCNCC1	-24.7%
Cc1cc(C(=O)N2CCc3nc(C4CCCCN4)ncc3C2)cs1 (configuration not stated)	-22.4%
Cc1cccc(CN2C(=O)CO[C@@H]3CN(C4CCOCC4)C[C@H]32)c1	-146%
